The source made the active and inactive calls. The rule behind the calls is not given here.
What was measured:
MDA-MB-453 [1] = assay: Antiproliferative activity against human MDA-MB-453 cells after 4 hrs by MTT assay; format: functional, cell-based
In short: (§1)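 Cells in DMEM with 10% FBS and 1% antibiotics, 37°C, 5% CO2; equal numbers plated in three or more replicates, attached overnight, then exposed to 5, 10, 20 or 50 μM (DMSO vehicle) in complete medium for 4 h. Then 0.5 mg/ml MTT for 1 h, medium replaced with PBS, absorbance at 570 nm minus 690 nm background; compared to DMSO.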

MCF7 [2] = assay: Antiproliferative activity against human MCF7 cells after 4 hrs by MTT assay; format: functional, cell-based; in short: as §1
MDA-MB-453 [3] = assay: Growth inhibition of human MDA-MB-453 cells by trypan blue exclusion assay; format: functional, cell-based
In short: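 Viability counted by trypan blue exclusion; cells grown at 1×10⁵ cells/mL, counts done in triplicate, mean ± SD relative to DMSO.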

MCF7 [4] = assay: Antiproliferative activity against human MCF7 cells assessed as cell survival at 50 uM by trypan blue exclusion assay relative to control; format: functional; conditions: read-out: Survival
In short: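 MCF-7 cells kept in DMEM with 10% fetal bovine serum and 1% antibiotics at 37°C, 5% CO2, grown at 1×10⁵ cells/mL. Cells were exposed to DMSO vehicle or DMSO-dissolved compound. Viability was scored by trypan blue exclusion cell counts, done in triplicate and given as mean ± SD. Survival was expressed relative to the DMSO control.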

MDA-MB-453 [5] = assay: Antiproliferative activity against human MDA-MB-453 cells assessed as decrease in ATP level in viable cells at 10 uM after 4 hrs by CellTiter-Glo luminescent assay relative to control; format: functional
In short: (§2)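 10,000 cells per well, treated in sextuplet with DMSO or 5, 10, 20 or 50 μM for 4 h. ATP read by CellTiter-Glo luminescence, normalized to average count of viable trypan-blue-excluding cells per condition, expressed relative to DMSO.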

MDA-MB-453 [6] = assay: Antiproliferative activity against human MDA-MB-453 cells assessed as decrease in ATP level in viable cells at 20 uM after 4 hrs by CellTiter-Glo luminescent assay relative to control; format: functional; in short: as §2
MCF7 [7] = assay: Antiproliferative activity against human MCF7 cells assessed as decrease in ATP level in viable cells after 4 hrs by CellTiter-Glo luminescent assay relative to control; format: functional, cell-based; in short: as §2
MDA-MB-453 [8] = assay: Antiproliferative activity against human MDA-MB-453 cells assessed as decrease in ATP level in viable cells at >20 uM after 4 hrs by CellTiter-Glo luminescent assay relative to control; format: functional, cell-based; in short: as §2
MDA-MB-453 [9] = assay: Cytotoxicity against DCFDA-treated human MDA-MB-453 cells assessed as increase in ROS production after 30 mins by flow cytometric analysis; format: functional
In short: (§3)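 Cells preloaded with 5μM carboxy-DCFDA for 30 min, then exposed to 20 μM compound or DMSO for 2 h, collected and analysed by flow cytometry (488 nm excitation, 530 nm emission); percentage of fluorescent cells vs DMSO; triplicate samples, two separate experiments.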

MCF7 [10] = assay: Cytotoxicity against DCFDA-treated human MCF7 cells assessed as increase in ROS production […] by flow cytometric analysis; format: functional, cell-based; in short: as §3
MDA-MB-453 [11] = assay: Cytotoxicity against human MDA-MB-453 cells assessed as decrease in oxygen consumption at 20 uM by Clark-type oxygen electrode analysis; format: functional, cell-based
In short: (§4)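 After 3 h exposure to 20 μM compound or DMSO, cells trypsinized, PBS-washed, pelleted; 5×10⁶ cells in 0.8 mL PBS with 10% FCS placed in a Clark-type oxygen electrode chamber to measure O2 consumption; duplicate experiments.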

MCF7 [12] = assay: Cytotoxicity against human MCF7 cells assessed as decrease in oxygen consumption at 20 uM by Clark-type oxygen electrode analysis; format: functional, cell-based; in short: as §4

Structure (SMILES) | Activity (MDA-MB-453 [1]) | Activity (MCF7 [2]) | IC50 (MDA-MB-453 [3]) | viability at 50 µM (MCF7 [4]) | Activity (MDA-MB-453 [5]) | Activity (MDA-MB-453 [6]) | Activity (MCF7 [7]) | Activity (MDA-MB-453 [8]) | Activity (MDA-MB-453 [9]) | Activity (MCF7 [10]) | Activity (MDA-MB-453 [11]) | Activity (MCF7 [12])
COc1ccc2c(c1)C(=O)C(C1=C(Cl)C(=O)c3ccccc3C1=O)=C(O)C2=O | Dose-dependent effect | inactive | 17 µM | 83% | 37% | 60% | inactive | inactive | 50% | inactive | Active | inactive
O=C1C(O)=C(C2=C(Cl)C(=O)c3ccccc3C2=O)C(=O)c2ccccc21 | Dose-dependent effect | inactive | 15 µM | 80% | 53% | 60% | inactive | inactive | 50% | inactive | Active | inactive
CC(C)=CCC[C@]1(C)C=Cc2c(ccc3c2C(=O)C(O)=C(C2=C(Cl)C(=O)c4ccccc4C2=O)C3=O)O1 | Dose-dependent effect | inactive | 34 µM | 85% | inactive | 27% | inactive | inactive | 50% | inactive | Active | inactive

Reference: ChEMBL document CHEMBL1926559, “Metabolic and electrochemical mechanisms of dimeric naphthoquinones cytotoxicity in breast cancer cells” (Bioorg Med Chem, 2011)
